Our source for the inhibition, Ki and Activity values is ChEMBL document CHEMBL1799960, “Diadenosine 5',5''-(boranated)polyphosphonate analogues as selective nucleotide pyrophosphatase/phosphodiesterase inhibitors” (J Med Chem, 2010).

Assay [1] has as its target T1, Ectonucleoside triphosphate diphosphohydrolase 8 (Homo sapiens) (UniProt Q5MY95).
T1 sequence (whole entry): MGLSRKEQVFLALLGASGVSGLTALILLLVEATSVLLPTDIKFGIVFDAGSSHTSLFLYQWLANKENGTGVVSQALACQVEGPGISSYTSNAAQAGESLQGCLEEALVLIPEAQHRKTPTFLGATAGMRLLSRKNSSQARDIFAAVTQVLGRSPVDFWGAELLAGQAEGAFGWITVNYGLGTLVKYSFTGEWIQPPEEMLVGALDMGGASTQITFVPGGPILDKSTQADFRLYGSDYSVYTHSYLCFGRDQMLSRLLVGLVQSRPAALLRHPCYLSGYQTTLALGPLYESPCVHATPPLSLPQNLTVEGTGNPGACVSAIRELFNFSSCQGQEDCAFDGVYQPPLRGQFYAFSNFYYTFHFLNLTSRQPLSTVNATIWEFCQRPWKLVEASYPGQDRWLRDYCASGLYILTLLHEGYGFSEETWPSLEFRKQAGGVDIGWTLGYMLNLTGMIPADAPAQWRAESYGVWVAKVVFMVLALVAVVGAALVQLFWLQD
The assay is described as follows: Inhibition of human NTPDase8 expressed in COS7 cells assessed as amount of inorganic phosphate released using ATP as the substrate at 100 uM after 15 mins by malachite green reagent method. The class given is cell-based. To be noted: COS-7. In outline:
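Protein extracts of transfected COS-7 cells (ecto-5'-nucleotidase: 100 μM AMP substrate; NTPDases: 100 μM ATP) were preincubated 3 min at 37 °C in Tris-Ringer pH 7.3 with inhibitor at 100 μM final. After 15 min, malachite green stop; Pi read at 630 nm. Activity given as % of substrate-only control. Mean ± SD of three experiments in triplicate.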

The target in assay [2] is T2, Ectonucleotide pyrophosphatase/phosphodiesterase family member 1 (Homo sapiens, UniProt P22413).
T2 sequence (P22413 whole entry): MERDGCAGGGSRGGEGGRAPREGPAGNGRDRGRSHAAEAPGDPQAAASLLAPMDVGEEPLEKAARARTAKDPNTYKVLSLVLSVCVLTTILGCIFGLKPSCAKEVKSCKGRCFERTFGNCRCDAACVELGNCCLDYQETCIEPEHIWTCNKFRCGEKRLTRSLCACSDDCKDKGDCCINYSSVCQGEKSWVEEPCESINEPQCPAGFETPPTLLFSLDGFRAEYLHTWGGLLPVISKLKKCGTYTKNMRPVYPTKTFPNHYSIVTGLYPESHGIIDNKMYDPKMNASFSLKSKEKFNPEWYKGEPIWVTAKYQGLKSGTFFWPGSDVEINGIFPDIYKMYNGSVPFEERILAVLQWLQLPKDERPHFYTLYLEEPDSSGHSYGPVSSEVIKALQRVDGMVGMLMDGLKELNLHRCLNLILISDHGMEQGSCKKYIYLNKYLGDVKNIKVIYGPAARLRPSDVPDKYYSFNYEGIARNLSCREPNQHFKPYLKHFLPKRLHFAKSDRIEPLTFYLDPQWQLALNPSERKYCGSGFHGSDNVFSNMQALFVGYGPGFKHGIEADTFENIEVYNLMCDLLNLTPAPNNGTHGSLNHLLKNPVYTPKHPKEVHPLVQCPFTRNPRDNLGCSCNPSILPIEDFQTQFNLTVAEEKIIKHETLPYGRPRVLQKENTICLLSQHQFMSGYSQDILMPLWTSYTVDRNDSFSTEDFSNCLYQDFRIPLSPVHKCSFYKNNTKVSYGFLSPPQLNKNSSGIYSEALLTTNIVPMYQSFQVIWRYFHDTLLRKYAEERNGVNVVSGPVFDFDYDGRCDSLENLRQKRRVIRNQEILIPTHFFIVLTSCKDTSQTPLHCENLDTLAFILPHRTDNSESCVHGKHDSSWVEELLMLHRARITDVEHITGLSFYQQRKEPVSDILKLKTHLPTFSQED
The assay is described as follows: Inhibition of human NPP1 expressed in COS7 cells assessed as enzyme-substrate-inhibitor dissociation constant using pnp-TMP as the substrate after 15 mins […]. Type of assay: cell-based, COS-7.

For assay [3], the target named is T3, Ectonucleoside triphosphate diphosphohydrolase 1 (Homo sapiens) (UniProt P49961).
T3 sequence (whole entry): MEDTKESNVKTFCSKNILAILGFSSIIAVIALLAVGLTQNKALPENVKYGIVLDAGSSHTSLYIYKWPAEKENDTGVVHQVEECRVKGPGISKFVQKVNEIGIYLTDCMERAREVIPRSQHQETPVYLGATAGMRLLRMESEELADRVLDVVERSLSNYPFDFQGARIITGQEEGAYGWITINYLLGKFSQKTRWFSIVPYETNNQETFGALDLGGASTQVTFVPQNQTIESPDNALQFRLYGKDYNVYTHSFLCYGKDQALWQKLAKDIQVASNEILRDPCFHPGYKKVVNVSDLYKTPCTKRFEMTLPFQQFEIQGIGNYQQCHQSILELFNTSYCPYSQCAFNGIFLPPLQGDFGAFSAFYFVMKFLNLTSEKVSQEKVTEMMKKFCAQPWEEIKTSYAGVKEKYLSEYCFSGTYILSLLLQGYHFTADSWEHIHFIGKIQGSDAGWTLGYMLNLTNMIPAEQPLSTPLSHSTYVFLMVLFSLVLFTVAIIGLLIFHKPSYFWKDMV
The assay is described as follows: Activity of human NTPDase1 expressed in COS7 cells assessed as amount of inorganic phosphate released using ATP as the substrate at 100 uM after 15 mins by malachite green reagent method. To be noted: COS-7. The class given is cell-based. In outline: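 Crude membrane-enriched protein extract of transiently transfected COS-7 cells, preincubated 3 min at 37 °C in Tris-Ringer buffer pH 7.3. Reaction started with 100 μM ATP, or with the analogue alone at 100 μM to test it as substrate. Stopped after 15 min with malachite green reagent; released Pi read at 630 nm. Mean ± SD, n = 3.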

Assay [4] concerns the target T4, Ectonucleotide pyrophosphatase/phosphodiesterase family member 1 (Homo sapiens) (UniProt P22413).
T4 sequence (whole entry): T2 sequence (P22413 whole entry)
The assay is described as follows: Inhibition of human NPP1 expressed in COS7 cells assessed as production of p-nitrophenol using pnp-TMP as the substrate at 100 uM after 15 mins […]. Type of assay: cell-based. The following applies: COS-7. The method in brief:
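Human NPP1, NPP2 (membrane lysate or conditioned medium for the secreted form) or NPP3 from transfected COS-7 cells, preincubated 3 min at 37 °C in 50 mM Tris pH 8.5 buffer with CaCl2, NaCl and KCl. Substrate and inhibitor both at 100 μM final. pnp-TMP: p-nitrophenol read at 405 nm at 15 min. ATP or Ap5A: stopped at 30 min with perchloric acid, then HPLC. Results as % residual activity versus control; three to six experiments in triplicate.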

Calls of active or inactive are those of the source. The rule behind the calls is not given here.

With `Nc1ncnc2c1ncn2[C@H]1C[C@H](O)[C@@H](COP(=O)(O)CP(=O)(O)OP(=O)(O)CP(=O)(O)OC[C@H]2O[C@@H](n3cnc4c(N)ncnc43)C[C@@H]2O)O1`, in assay [1], the inhibition entry is “inactive”. In assay [2], the inhibition constant (Ki) is 80 µM. In assay [3], the Activity was 1.1%. In addition, in assay [4], the inhibition was more than 90%.

In the case of `Nc1ncnc2c1ncn2[C@@H]1O[C@H](COP(=O)(O)CP(=O)(O)OP(=O)(O)CP(=O)(O)OC[C@H]2O[C@@H](n3cnc4c(N)ncnc43)[C@H](O)[C@@H]2O)[C@@H](O)[C@H]1O`, the inhibition entry in assay [1] is “inactive”. For the same compound, in assay [2], the Ki amounted to 147 µM. In addition, the Activity in assay [3] is 1.5%. Also, in assay [4], the inhibition was more than 90%.

On to `BP(=O)(OP(=O)(O)CP(=O)(O)OC[C@H]1O[C@@H](n2cnc3c(N)ncnc32)C[C@@H]1O)OP(=O)(O)CP(=O)(O)OC[C@H]1O[C@@H](n2cnc3c(N)ncnc32)C[C@@H]1O`, for which the inhibition entry in assay [1] is “inactive”. The Ki in assay [2] was 145 µM. The inhibition in assay [4] is more than 90%.

On to `BP(=O)(OP(=O)(O)CP(=O)(O)OC[C@H]1O[C@@H](n2cnc3c(N)ncnc32)[C@H](O)[C@@H]1O)OP(=O)(O)CP(=O)(O)OC[C@H]1O[C@@H](n2cnc3c(N)ncnc32)[C@H](O)[C@@H]1O`, for which the inhibition result in assay [1] is “inactive”. Further, the Ki in assay [2] amounted to 31 µM. For the same compound, the Activity in assay [3] came to 0.5%. For the same compound, in assay [4], the inhibition was more than 90%.
